Test results taken from ChEMBL document CHEMBL1138405, “Limonoid orthoacetates and antiprotozoal compounds from the roots of Pseudocedrela kotschyi” (J Nat Prod, 2007).
In brackets after ≈: the same amount, converted by molar mass.

Tests used:
Trypanosoma cruzi = test: Antiprotozoal activity against Trypanosoma cruzi Tulahuen C2C4 trypomastigotes in L6 cells; type: functional, organism-based
Plasmodium falciparum = test: Antiplasmodial activity against Plasmodium falciparum K1; type: functional, organism-based
In short: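 P. falciparum K1 is a strain resistant to chloroquine and pyrimethamine.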

Leishmania donovani = test: Antiprotozoal activity against Leishmania donovani MHOM/ET/67/L82 amastigotes; type: functional, organism-based
In short: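 L. donovani tested as axenic amastigotes.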

[1] = tested on: Trypanosoma brucei rhodesiense; test: Antiprotozoal activity against Trypanosoma brucei rhodesiense STIB900; type: functional, organism-based
L6 = test: Cytotoxicity against rat L6 cells; type: cell-based

Question: `O=C(Cn1ccnc1[N+](=O)[O-])NCc1ccccc1` [BENZNIDAZOLE] was tested. Which IC50 (Trypanosoma cruzi) did it give?
Answer: 0.74 µg/mL (≈ 2.84 µM)

Question: `CC1(C)C(=O)C=C[C@]2(C)[C@H]3CC[C@@]4(C)[C@H](c5ccoc5)OC(=O)[C@H]5O[C@]54[C@]3(C)C(=O)C[C@@H]12` [DEACETOXY-7-OXOGEDUNIN] was tested. Which IC50 (Plasmodium falciparum) did it give?
Answer: 1.77 µg/mL (≈ 4.05 µM)

Question: And the IC50 (Leishmania donovani)?
Answer: 0.994 µg/mL (≈ 2.27 µM)

Question: What about the IC50 [1] of the same compound?
Answer: 3.4 µg/mL (≈ 7.75 µM)

Question: What about the IC50 (Trypanosoma cruzi) of the same compound?
Answer: > 30 µg/mL

Question: What about the IC50 (L6) of the same compound?
Answer: > 90 µg/mL

Question: `CC1(C)C(=O)C=C[C@]2(C)[C@H]3CC[C@@]4(C)[C@H](c5ccoc5)OC(=O)[C@H]5O[C@]54[C@]3(C)[C@H](O)C[C@@H]12` [DEACETYLGEDUNIN] was tested. Which IC50 (Plasmodium falciparum) did it give?
Answer: 1.36 µg/mL (≈ 3.09 µM)

Question: What about the IC50 (Leishmania donovani) of the same compound?
Answer: 1.4 µg/mL (≈ 3.18 µM)

Question: And the IC50 [1]?
Answer: 3.45 µg/mL (≈ 7.83 µM)

Question: What about the IC50 (Trypanosoma cruzi) of the same compound?
Answer: 5.2 µg/mL (≈ 11.8 µM)

Question: What about the IC50 (L6) of the same compound?
Answer: 13.3 µg/mL (≈ 30.2 µM)

Question: With `COC(=O)C[C@@H]1[C@](C)([C@@H](OC(C)=O)c2ccoc2)CC[C@@]23OC4(C)O[C@@]12[C@H](OC(=O)C(C)C)[C@@]1(OC(C)=O)[C@@H](OC(C)=O)[C@@]2(C)C[C@@]1(O4)[C@]31COC(=O)C[C@@H]21` [KOTSCHYIN A] as the compound, how does the IC50 (Plasmodium falciparum) read?
Answer: > 5 µg/mL

Question: What about the IC50 (Leishmania donovani) of the same compound?
Answer: > 30 µg/mL

Question: What about the IC50 [1] of the same compound?
Answer: 11.6 µg/mL (≈ 15 µM)

Question: What about the IC50 (Trypanosoma cruzi) of the same compound?
Answer: > 30 µg/mL

Question: What about the IC50 (L6) of the same compound?
Answer: > 90 µg/mL

Question: Which IC50 (Leishmania donovani) does the source give for `CCCCCCCCCCCCCCCCOP(=O)([O-])OCC[N+](C)(C)C` [MILTEFOSINE] here?
Answer: 0.12 µg/mL (≈ 0.294 µM)

Question: How did the IC50 (L6) turn out when `COc1cc([C@@H]2c3cc4c(cc3[C@H](O)[C@H]3COC(=O)[C@H]23)OCO4)cc(OC)c1OC` [PODOFILOX] was run?
Answer: 0.005 µg/mL (≈ 0.0121 µM)
